{"data": "Measured values pooled from the literature", "target": "Tyrosine-protein kinase FRK (FRK, Homo sapiens, UniProt P42685)"}
{"Compound": "CC(C)(C)c1cc(C=C(C#N)C#N)cc(Br)c1O", "test": "enzyme activity, inhibitor", "conditions": "0.5 µM", "endpoint": "remaining activity", "result": "99.3%"}
{"Compound": "Cc1nn(C)cc1-c1nc2c(N3CCN(Cc4ccc(Cl)cc4)CC3)c(Cl)cnc2[nH]1", "test": "binding, competition with immobilised ligand", "conditions": "1 µM", "endpoint": "remaining binding", "result": "100%"}
{"Compound": "O=c1[nH]c2ccccc2n1C1CCN(Cc2ccc(-c3[nH]c4cc5ncnc5cc4nc3-c3ccccc3)cc2)CC1", "test": "cell-free assay", "conditions": "0.5 µM", "endpoint": "remaining signal", "result": "102%"}
{"Compound": "Nc1ncc(-c2nc(N3CCOCC3)nc(N3CCOCC3)n2)c(C(F)F)n1", "test": "binding, competition with immobilised ligand", "conditions": "10 µM", "endpoint": "remaining binding", "result": "100%"}
{"Compound": "N#CC1(c2ccccn2)CCN(Cc2cc(C(=O)O)c(=O)n3ccccc23)CC1", "test": "cell-free assay, competition with immobilised ligand", "conditions": "1 µM", "endpoint": "remaining binding", "result": "100%"}
{"Compound": "COc1ncccc1-c1cnn2ccc(N3CCN(C(=O)OC(C)C)CC3)nc12", "test": "binding, competition with immobilised ligand", "conditions": "1 µM", "endpoint": "remaining binding", "result": "63%"}
{"Compound": "Cn1cc(-c2cc(F)cc(N3CCn4c(cc5c4CCCC5)C3=O)c2CO)cc(Nc2ccc(N3CCN(C4COC4)CC3)cn2)c1=O", "test": "enzyme activity, inhibitor", "conditions": "0.1 µM", "endpoint": "inhibition", "result": "15%"}
{"Compound": "COc1cc(Nc2ncc(F)c(Nc3ccc4c(n3)NC(=O)C(C)(C)O4)n2)cc(OC)c1OC", "test": "binding, competition with immobilised ligand", "conditions": "10 µM", "endpoint": "inhibition", "result": "96%"}
{"Compound": "Cn1cc(-c2cccc(N3CCc4c(sc5c4CC(C)(C)C5)C3=O)c2CO)cc(Nc2ccncn2)c1=O", "test": "enzyme activity, inhibitor", "conditions": "1 µM", "endpoint": "inhibition", "result": "9%"}
{"Compound": "Cn1cncc1[C@](O)(COc1ccc(C#N)cc1-c1ccc(OC(F)(F)F)cc1)c1ccc(C#N)cc1", "test": "cell-free assay, competition with immobilised ligand", "conditions": "1 µM", "endpoint": "remaining binding", "result": "100%"}
